From PubChem
GSK3 alpha inh: blockers of GSK3A enzyme activity – biochemical, luminescence, cell-free homogeneous, HTS, primary screen; inhibition, % at 10 µM; Glycogen synthase kinase-3 alpha (Homo sapiens), P49840; AID 2650, 2010; GSK-3 alpha kinase, ADP-Glo luminescence, 60 min; actives 0.1% (n = 320,000);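 active = more than half of replicates show inhibition above 20%; inconclusive = some but at most half of replicates above 20% inhibition; inactive = no replicate shows inhibition above 20%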;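 also: GST-tagged GSK-3 alpha with peptide substrate and 25 µM ATP; 0% = DMSO neutral wells and 100% = GW8510 positive control wells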
STK33 inh: inhibitors of purified STK33 kinase, primary screen, biochemical, ADP-Glo luminescence, homogeneous, cell-free; inhibition, % at 10 µM; actives 0.073% (n = 320,000); MBP phosphorylation; AID 2661, 2010;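 active = inhibition at or above 25%, using the most active replicate where run in duplicate; inactive = inhibition below 25%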
AI-2 QS modul: Vibrio harveyi AI-2 quorum sensing modulators, primary screen, JMH597 strain, luminescence/OD600 ratio; actives 0.4% (n = 300,000); Vibrio harveyi JMH597 AI-2 luminescence/OD600 ratio, 9 h; stronger effect = lower value; strain lacks LuxN and CqsS sensors; 0 = neutral-control median; activity change, % at 7.5 µM; AID 2094, 2009; in the data active = activity change below about -75%, passing the limit was not always enough; inconclusive = no clear call, values can overlap the other calls;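 also: luminescence divided by OD600 gain over 9 h not by final OD600 alone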
GSK3beta inhib: human GSK3beta kinase inhibitors, primary screen, biochemical, cell-free homogeneous, HTS | actives 0.038% (n = 300,000) | activity score (negative = inhibition), % at 10 µM | Glycogen synthase kinase-3 beta (Homo sapiens), P49841 | GST-GSK3beta kinase, ADP-Glo luminescence, 60 min; stronger effect = lower value;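 active = more than half of replicate wells score below -50%, meaning over 50% inhibition versus plate controls; inconclusive = some replicates but at most half score below -50%; inactive = no replicate scores below -50%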;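 also: 0% = median DMSO wells and -100% = median GW8510 positive control wells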
Target sequence (P49841 whole entry, looked up): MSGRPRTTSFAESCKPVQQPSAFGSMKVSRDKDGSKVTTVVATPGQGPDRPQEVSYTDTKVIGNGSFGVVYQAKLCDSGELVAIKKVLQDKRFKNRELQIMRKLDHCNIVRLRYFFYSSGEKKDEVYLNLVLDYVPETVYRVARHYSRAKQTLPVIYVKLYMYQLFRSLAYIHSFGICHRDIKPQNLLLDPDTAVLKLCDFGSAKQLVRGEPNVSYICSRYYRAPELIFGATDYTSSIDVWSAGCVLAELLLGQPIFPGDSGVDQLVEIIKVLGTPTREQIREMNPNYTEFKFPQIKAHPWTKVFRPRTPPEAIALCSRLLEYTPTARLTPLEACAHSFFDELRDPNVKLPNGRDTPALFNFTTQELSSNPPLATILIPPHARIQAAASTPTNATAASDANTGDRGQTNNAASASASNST
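Test system: GST-fused GSK3beta enzyme, cell-free | Quantity: 1.6 ng GST-GSK3beta enzyme per well | Reagent: 25 µM ATP with peptide substrate | Schedule: 60 min enzyme reaction, room temperature | Signal: Luminescent ADP-Glo measurement of ADP formed | Read-out basis: Score relative to plate controls | Control set: DMSO and 20 µM GW8510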
Rce1 inh: yeast Rce1p protease inhibitors, primary screen, biochemical, fluorescence, cell-free homogeneous. CAAX prenyl protease 2 (Saccharomyces cerevisiae (strain ATCC 204508 / S288c)), Q03530. yeast membranes, quenched prenylated peptide cleavage fluorescence. calls only. actives 0.27% (n = 290,000). AID 2563, 2010;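 active = fall in fluorescence gain of 50% or more versus controls, with final raw signal at or below 3038400; inconclusive = same 50% fall but final raw signal above 3038400; inactive = fall in fluorescence gain under 50%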;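 also: plate controls were neutral control wells for no effect and wells lacking membranes for full effect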
Target sequence (Q03530 whole entry, looked up): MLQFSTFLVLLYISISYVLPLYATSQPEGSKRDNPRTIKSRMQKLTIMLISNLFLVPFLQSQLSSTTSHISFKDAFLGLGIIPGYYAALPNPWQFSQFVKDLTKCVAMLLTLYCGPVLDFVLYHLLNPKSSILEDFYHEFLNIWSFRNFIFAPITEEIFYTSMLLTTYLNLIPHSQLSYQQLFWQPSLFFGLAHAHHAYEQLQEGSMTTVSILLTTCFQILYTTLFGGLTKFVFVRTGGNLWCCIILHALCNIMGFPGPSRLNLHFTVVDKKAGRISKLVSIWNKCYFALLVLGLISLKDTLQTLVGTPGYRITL
DYRK1A inh: rat Dyrk1A kinase inhibitors, primary screen, biochemical, single point, plate reader; inhibition, % at 12.5 µM; ADP-Glo luminescence, NFATc1 peptide; actives 0.43% (n = 310,000); in the data active = inhibition above about 50%;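 also: plate controls were vehicle with enzyme for no effect and no enzyme for full effect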
JMH597 growth: Vibrio harveyi growth inhibition, confirmation, counter-screen for AI-2 quorum sensing project, JMH597 strain, OD600 absorbance | shares compounds with AI-2 QS modul | actives 1% (n = 750) | AID 2726, 2010 | growth inhibition, % at 7.5 µM | 9 h; lacks LuxN and CqsS sensors;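 active = every replicate shows growth inhibition above 50%; inconclusive = at least half, but not all, replicates pass that cutoff; inactive = fewer than half of replicates pass it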
BB721 const-QS lum: luminescence inhibition in constitutive-on V. harveyi, confirmation, counter-screen for LuxS inhibitor project, strain BB721, luminescence readout; shares compounds with AI-2 QS modul; Vibrio harveyi BB721 luminescence, 9 h; inhibition, % at 7.5 µM; actives 95% (n = 750); AID 2727, 2010;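 active = inhibition above about 80% in every replicate, not just on average, limit read from the data; inconclusive = at least half of replicates past the limit, but not all; inactive = fewer than half of replicates past the limit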
BB721 growth: growth inhibition of V. harveyi BB721, confirmation, cytotoxicity control for AI-2 quorum sensing inhibitors, strain BB721, absorbance OD600. shares compounds with AI-2 QS modul. Vibrio harveyi BB721 growth, 9 h. growth inhibition, % at 7.5 µM. actives 3% (n = 750);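 active = every replicate shows growth inhibition above 50%; inconclusive = at least half but not all replicates above 50% inhibition; inactive = under half of replicates above 50% inhibition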
JMH597 AI-2 mod: Vibrio harveyi AI-2 signaling luminescence modulation – JMH597 strain, confirmation. shares compounds with AI-2 QS modul. actives 97% (n = 750). Vibrio harveyi JMH597 AI-2 quorum sensing luminescence, 9 h; luxN and CqsS knockout, AI-2 only. inhibition, % at 7.5 µM;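 active = every replicate shows more than 75% inhibition of signal versus neutral control wells; inconclusive = half to three quarters of replicates exceed 75% inhibition; inactive = fewer than half of replicates exceed 75% inhibition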
* hit, by the source's call. Sampled rows, rich in hits. Any-hit rate of the full collection: about 0.99%.

What do the screens show for `COc1ccc(Nc2ncnc3ccccc23)c(OC)c1`?
GSK3 alpha inh: -1.3; STK33 inh: 2.3; AI-2 QS modul: 19.0; GSK3beta inhib: 2.0; Rce1 inh: inactive; DYRK1A inh: 11.4

How did COc1ccc(N=C2SCC(c3ccccc3)=NN2C)cc1 do in these assays?
GSK3 alpha inh: -0.9; STK33 inh: -0.7; AI-2 QS modul: -87.5*; GSK3beta inhib: 2.1; DYRK1A inh: 4.1; JMH597 growth: 50.8; BB721 const-QS lum: 89.9*; BB721 growth: 145.6; JMH597 AI-2 mod: 94.7*

How did Cc1ccc(NCC(=O)N=Nc2c(O)[nH]c3ccc([N+](=O)[O-])cc23)cc1 do in these assays?
GSK3 alpha inh: 0.9; STK33 inh: 2.9; AI-2 QS modul: 1.5; GSK3beta inhib: -3.0; Rce1 inh: inactive

Results for Nc1nnc(-c2cccc(F)c2)s1 ?
GSK3 alpha inh: 0.5; STK33 inh: 2.4; AI-2 QS modul: 7.5; GSK3beta inhib: 1.7; Rce1 inh: inactive; DYRK1A inh: 22.8

What do the screens show for `CCSc1nsc(NC(=O)Nc2ccc(F)cc2F)n1`?
GSK3 alpha inh: 14.7; STK33 inh: 8.9; AI-2 QS modul: inconclusive; GSK3beta inhib: 1.7; Rce1 inh: inactive; DYRK1A inh: 4.2; JMH597 growth: 82.2*; BB721 const-QS lum: 93.9*; BB721 growth: inconclusive; JMH597 AI-2 mod: 98.6*

How did Cc1ccccc1CNC(=O)c1ccccc1N do in these assays?
AI-2 QS modul: 2.4; GSK3beta inhib: -5.1; Rce1 inh: inactive; DYRK1A inh: -5.4

How did CC(C)(C)[C@@H]1C=C(C(=O)N2CCN(Cc3ccccc3)CC2)O[C@H](OCc2ccc(CO)cc2)C1 do in these assays?
GSK3 alpha inh: -2.9; STK33 inh: -1.4; AI-2 QS modul: -4.4; GSK3beta inhib: 8.9; Rce1 inh: inactive; DYRK1A inh: 3.3

What do the screens show for `N/C(=N\OC(=O)Cc1ccc(Cl)cc1)c1ccccn1`?
GSK3 alpha inh: -1.9; STK33 inh: -0.3; AI-2 QS modul: -87.0*; GSK3beta inhib: -18.0; Rce1 inh: inactive; DYRK1A inh: -4.9; JMH597 growth: 1.7; BB721 const-QS lum: 91.1*; BB721 growth: 4.9; JMH597 AI-2 mod: 93.1*

Results for CO/N=C\CC(=O)Nc1ccc(Oc2ccccc2)cc1 ?
GSK3 alpha inh: -2.7; STK33 inh: 1.1; AI-2 QS modul: -79.9*; GSK3beta inhib: 3.0; Rce1 inh: inactive; DYRK1A inh: -4.2; JMH597 growth: 12.5; BB721 const-QS lum: 84.0*; BB721 growth: -3.4; JMH597 AI-2 mod: 90.7*

What do the screens show for `O=C(Nc1cc(S(=O)(=O)N2CCCCC2)ccc1O)c1ccccc1NS(=O)(=O)c1ccc(F)cc1`?
GSK3 alpha inh: -3.3; STK33 inh: -1.3; AI-2 QS modul: 32.1; GSK3beta inhib: 4.9; Rce1 inh: inactive; DYRK1A inh: -6.0

How did O=C(O)c1cc(N=Nc2c(O)ccc3ccccc23)cc(C(=O)O)c1 do in these assays?
DYRK1A inh: 49.3

What do the screens show for `O=C(CNC(=O)c1ccncc1)N/N=C/c1cc(Br)ccc1O`?
GSK3 alpha inh: 10.8; STK33 inh: 10.2; AI-2 QS modul: -23.2; GSK3beta inhib: -3.7; Rce1 inh: inactive; DYRK1A inh: -1.6

How did Nc1ncnc2c1ncn2C1O[C@H](CO)[C@@H](O)[C@@H]1O (stereo partly drawn) do in these assays?
GSK3 alpha inh: 0.3; STK33 inh: 2.7; DYRK1A inh: 15.3

Results for O=C(NC1CCCC1)c1ccc([N+](=O)[O-])s1 ?
GSK3 alpha inh: -0.3; STK33 inh: -1.9; AI-2 QS modul: inconclusive; GSK3beta inhib: 0.3; Rce1 inh: inactive

How did Fc1ccccc1CSc1nnc(-c2ccccc2)o1 do in these assays?
GSK3 alpha inh: 3.2; STK33 inh: 0.0; AI-2 QS modul: -93.4*; GSK3beta inhib: -2.3; Rce1 inh: inactive; DYRK1A inh: 4.5; JMH597 growth: 11.5; BB721 const-QS lum: 97.8*; BB721 growth: -4.7; JMH597 AI-2 mod: 98.2*

How did CCc1nc(NC(=O)Cc2csc(C)n2)sc1C(=O)OC do in these assays?
GSK3 alpha inh: -1.3; STK33 inh: 1.8; AI-2 QS modul: 8.4; GSK3beta inhib: -1.2; Rce1 inh: inactive; DYRK1A inh: -1.3

How did COc1ccc(NC(=O)Cc2nnc(SCC(=O)Nc3ccccc3)n2C)cc1 do in these assays?
GSK3 alpha inh: -2.1; STK33 inh: -0.7; AI-2 QS modul: inconclusive; GSK3beta inhib: 0.5; Rce1 inh: inactive; DYRK1A inh: 2.6; JMH597 growth: -0.2; BB721 const-QS lum: 2.2; BB721 growth: -0.2; JMH597 AI-2 mod: 0.9

How did Cc1ccc(Nc2nnc(SC(C)C(=O)NCC3CCCO3)s2)cc1 (stereo not drawn) do in these assays?
GSK3 alpha inh: -2.4; STK33 inh: -0.9; DYRK1A inh: 5.7

What do the screens show for `CN(C)S(=O)(=O)c1ccc(Oc2ccccc2)cc1`?
GSK3 alpha inh: 0.1; STK33 inh: 0.0; AI-2 QS modul: -92.8*; GSK3beta inhib: -0.3; Rce1 inh: inactive; DYRK1A inh: 3.9; JMH597 growth: -8.1; BB721 const-QS lum: 83.7*; BB721 growth: -56.0; JMH597 AI-2 mod: 99.0*
